Source: ChEMBL document CHEMBL5712908, “A genome-wide RNAi screen reveals essential therapeutic targets of breast cancer stem cells” (2019)
The source made the active and inactive calls. The rule behind the calls is not given here.

Key:
Breast cancer cell line [1] = experiment: Antitumor activity against patient-derived breast cancer cells orthotopically xenografted in NSG mouse model of PDX assessed as reduction in Ki67 cells at 50 mg/kg, ip 5 out of 7 for 2 weeks by Immunostaining analysis; type: functional, organism-based; details: Homo sapiens
Procedure, shortened: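 Paraffin sections of PDX tumours from 2-week-treated mice. Citrate pH 6 antigen retrieval, then Ki67 immunoperoxidase staining with DAB and haematoxylin counterstain. Proportion of Ki67+ cells quantified; n = 3; t-test.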

Breast cancer cell line [2] = experiment: Synergistic antitumor activity against patient-derived breast cancer cells orthotopically xenografted in NSG mouse model of PDX assessed as reduction in Ki67 cells at 50 mg/kg, ip 5 out of 7 for 2 weeks cotreated with salinomycin by Immunostaining analysis; type: functional, organism-based; details: Homo sapiens
Procedure, shortened: (§1)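 Paraffin sections of treated PDX tumours deparaffinised and subjected to antigen retrieval in citrate buffer pH 6. Peroxidase staining with ready-to-use Ki67 or cleaved caspase-3 antibody, DAB substrate, haematoxylin counterstain. Proportion of positive cells quantified; n = 3; t-test.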

MDA-MB-436 = experiment: Antitumor activity against human MDA-MB-436 cells assessed as K-score by measuring ALDHbr cells by LSR2 cytometer; type: functional
Procedure, shortened: (§2)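 Cell lines exposed for 72 h in adherent culture to a range of concentrations centred on the MTS-derived IC50. ALDHbr proportion measured by ALDEFLUOR flow cytometry (LSR2). K-score is the linear regression coefficient, on log10-transformed doses, between the untreated condition and the dose predicted to give a 50% decrease or increase in ALDHbr proportion versus control.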

SUM-159-PT [3] = experiment: Synergistic anticancer activity against human SUM159 cells expressing BFP assessed as reduction in ALDHbr cell at 5 to 500 nM in presence of salinomycin by LSR2 cytometer analysis; type: functional, cell-based; details: dose 5-500 nM
Breast cancer cell line [4] = experiment: Synergistic antitumor activity against human reimplanted CRCM404 negative breast cancer cells orthotopically xenografted in NSG mouse model of PDX assessed as reduction tumor volume at 50 mg/kg, ip 5 out of 7 for 2 weeks cotreated with salinomycin by limiting dilation analysis; type: functional, organism-based
Breast cancer cell line [5] = experiment: Synergistic apoptosis activity in patient-derived breast cancer cells orthotopically xenografted in NSG mouse model of PDX assessed as increase in cleaved caspase-3 at 50 mg/kg, ip 5 out of 7 for 2 weeks cotreated with salinomycin by Immunostaining analysis; type: functional, organism-based; details: Homo sapiens; procedure, shortened: as §1
Breast cancer cell line [6] = experiment: Antitumor activity against human CRCM434 negative breast cancer cells orthotopically xenografted in NSG mouse model of PDX assessed as reduction in tumor volume at 50 mg/kg, ip 5 out of 7 for 2 weeks; type: functional, organism-based
Procedure, shortened: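 Chemo-naïve triple-negative PDX cells injected at 100,000 per fat pad, two fat pads per NSG mouse. At ~80 mm³ tumours, mice received i.p. 3 mg/kg daily for 14 days or 50 mg/kg 5 of 7 days for 2 weeks; placebo was DMSO/HPCD 10% (1:9). Five mice (10 tumours) per group. Tumour growth monitored; after 2 weeks tumours dissociated, mouse cells excluded via anti-H2Kd, ALDHbr measured by ALDEFLUOR flow cytometry and normalised to vehicle.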

Breast cancer cell line [7] = experiment: Synergistic antitumor activity against human CRCM404 negative breast cancer cells orthotopically xenografted in NSG mouse model of PDX assessed as reduction in tumor volume at 50 mg/kg, ip 5 out of 7 for 2 weeks cotreated with salinomycin; type: functional, organism-based
Procedure, shortened: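 Orthotopic PDX in NSG mice, 100,000 cells per fat pad, two pads per mouse; treatment from ~80 mm³ tumours with salinomycin i.p. 3 mg/kg daily 14 days, JQ1 i.p. 50 mg/kg 5 of 7 days for 2 weeks, or combination, against placebo DMSO/HPCD 10% (1:9). Tumour growth monitored; n = 10 tumours per group.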

SUM149PT = experiment: Antitumor activity against human SUM149 cells assessed as K-score by measuring ALDHbr cells by LSR2 cytometer; type: functional; procedure, shortened: as §2
Breast cancer cell line [8] = experiment: Synergistic antitumor activity against human reimplanted CRCM434 negative breast cancer cells orthotopically xenografted in NSG mouse model of PDX assessed as reduction tumor volume at 50 mg/kg, ip 5 out of 7 for 2 weeks cotreated with salinomycin by limiting dilation analysis; type: functional, organism-based
SUM-159-PT [9] = experiment: Anticancer activity against human SUM159 cells assessed as decrease in primary tumor sphere formation incubated for 72 hrs by Extreme limiting dilution analysis; type: functional, cell-based
Procedure, shortened: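 Cells drug-treated in adherent culture for 72 h, then plated as single cells in ultra-low attachment 96-well plates in serum-free mammary epithelium basal medium. Plating at 25/10/5/3/2/1 cells per well, 18–36 wells per condition. Wells with ≥1 sphere after 10 days scored positive. Secondary spheres were made by dissociating primary spheres. Frequency by ELDA; n = 4; pairwise chi-square test.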

Breast cancer cell line [10] = experiment: Antitumor activity against human reimplanted CRCM404 negative breast cancer cells orthotopically xenografted in NSG mouse model of PDX assessed as reduction tumor volume at 50 mg/kg, ip 5 out of 7 for 2 weeks by limiting dilation analysis; type: functional, organism-based
Procedure, shortened: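 After 2 weeks of i.p. treatment (3 mg/kg daily or 50 mg/kg 5 of 7 days), dissociated PDX tumour cells reimplanted into secondary NSG mice at 50, 500 or 5,000 cells. A mouse counted as tumour-bearing once a tumour reached 10 mm. bCSC frequency per 10,000 cells estimated by ELDA; pairwise chi-square test.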

SUM-159-PT [11] = experiment: Synergistic apoptosis in human SUM159 cell expressing ALDH at 500 nM incubated for 72 hrs in presence of salinomycin by ALDEFLUOR/YO-PRO-3/ Hoechst 33342 staining based high content imaging microscopic analysis; type: functional
Procedure, shortened: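 SUM159 cells seeded at 3,000 cells/well in collagen-coated 96-well plates. Drug added at 6, 24 and 48 h post-seeding. Cisplatin served as positive control and 0.1% v/v DMSO as vehicle control. At 72 h post-seeding, cells were stained with ALDEFLUOR, YO-PRO-3 (1/4,000) and Hoechst 33342 (10 μg/ml) in ALDEFLUOR buffer for 30 min at 37°C, then imaged on ice by high-content microscopy, 9 fields/well. DEAB set the ALDHbr gate. YO-PRO-3⁺ fraction per subpopulation was gated against untreated cells.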

SUM-159-PT [12] = experiment: Anticancer activity against human SUM159 cells expressing BFP assessed as reduction in ALDHbr cell at 50 nM by LSR2 cytometer analysis; type: functional
[13] = Antitumor activity against human BrCa-MZ-01 cells assessed as K-score by measuring ALDHbr cells by LSR2 cytometer; type: functional; procedure, shortened: as §2

For `Cc1sc2c(c1C)C(c1ccc(Cl)cc1)=N[C@@H](CC(=O)OC(C)(C)C)c1nnc(C)n1-2`, the Activity (Breast cancer cell line [1]) was “Active”, the Activity (Breast cancer cell line [2]) was “Active” and the Activity (MDA-MB-436) was -0.15. For the same compound, the Activity (SUM-159-PT [3]) was “Active”, the Activity (Breast cancer cell line [4]) was “Active” and the Activity (Breast cancer cell line [5]) was “inactive”. For the same compound, the Activity (Breast cancer cell line [6]) was “Active”, the Activity (Breast cancer cell line [7]) was “Active” and the Activity (SUM149PT) was -0.13. The Activity (Breast cancer cell line [8]) was “Active”, the Activity (SUM-159-PT [9]) was “Active” and the Activity (Breast cancer cell line [10]) was “Active”. The Activity (SUM-159-PT [11]) was “Active”, the “fold change (FC)” value (SUM-159-PT [12]) was 2 and the Activity [13] was -0.03.
